Shown are actives, neighbours in structure and some others; about 0.72% of the full set was active somewhere.
ABCG2 inh: ABCG2 efflux pump inhibitors, primary screen, multiplex with ABCB1, IgMXP3 cells, flow cytometry; inhibition, % at 6.6 µM; JC-1 efflux; Broad substrate specificity ATP-binding cassette transporter ABCG2 (Homo sapiens), Q9UNQ0; 0.1% of 190,000 active; AID 1325, 2008;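 active = inhibition above 80%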;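 also: 0% = DMSO and 100% = nicardipine control wells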
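Read-out basis: Efflux inhibition in percent versus controls | Test system: ABCG2 IgMXP3 and barcoded ABCB1 CCRF-Adr cell mix | Quantity: 3 million cells/mL in well | Schedule: 10 min at 25 °C | Control set: Nicardipine as high control, DMSO as low control | Reagent: JC-1 as fluorescent efflux pump substrate | Signal: Flow cytometry of retained JC-1 fluorescence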
Redox H2O2 prof: compounds producing H2O2 with reducing agent – biochemical, NIH compound library profiling, artefact control for MLSCN library redox annotation, primary screen. DTT-dependent redox cycling H2O2, phenol red/HRP absorbance; 100% = 100 µM peroxide control, 0% = buffer. activation, % at 10 µM. 0.03% of 200,000 active;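 active = activation of at least 50% relative to the plate's high and low controls in the primary single-dose screen; inactive = activation below 50%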;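 also: compound incubated with DTT at 0.8 mM final as the reducing agent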
GSH bead fluor: compound fluorescence on glutathione beads, profiling panel, artefact control, biophysical, 488/530 nm, flow cytometry. GSH beads flow cytometry, compound fluorescence 488/530 nm; hits give high values. fluorescence (KMESF) at 10 µM. 0.25% of 190,000 active; in the data active = fluorescence above about 89;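 also: glutathione beads carrying GST-tagged Bcl family fusion proteins plus one bare bead set; values are compound well signal with DMSO vehicle wells as background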
ABCB1 block: ABCB1 efflux pump inhibitors, primary screen, cell-based, multiplex, flow cytometry, ABCG2 counter-screen; ATP-dependent translocase ABCB1 (Homo sapiens), P08183; CCRF-Adr cells, JC-1 efflux; inhibition, % at 6.6 µM; 0.067% of 190,000 active; AID 1326, 2008; in the data active = inhibition above about 40%;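 also: 0% = vehicle and 100% = reference inhibitor; higher value means more JC-1 retained so stronger ABCB1 efflux block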
Target sequence (P08183 whole entry, looked up): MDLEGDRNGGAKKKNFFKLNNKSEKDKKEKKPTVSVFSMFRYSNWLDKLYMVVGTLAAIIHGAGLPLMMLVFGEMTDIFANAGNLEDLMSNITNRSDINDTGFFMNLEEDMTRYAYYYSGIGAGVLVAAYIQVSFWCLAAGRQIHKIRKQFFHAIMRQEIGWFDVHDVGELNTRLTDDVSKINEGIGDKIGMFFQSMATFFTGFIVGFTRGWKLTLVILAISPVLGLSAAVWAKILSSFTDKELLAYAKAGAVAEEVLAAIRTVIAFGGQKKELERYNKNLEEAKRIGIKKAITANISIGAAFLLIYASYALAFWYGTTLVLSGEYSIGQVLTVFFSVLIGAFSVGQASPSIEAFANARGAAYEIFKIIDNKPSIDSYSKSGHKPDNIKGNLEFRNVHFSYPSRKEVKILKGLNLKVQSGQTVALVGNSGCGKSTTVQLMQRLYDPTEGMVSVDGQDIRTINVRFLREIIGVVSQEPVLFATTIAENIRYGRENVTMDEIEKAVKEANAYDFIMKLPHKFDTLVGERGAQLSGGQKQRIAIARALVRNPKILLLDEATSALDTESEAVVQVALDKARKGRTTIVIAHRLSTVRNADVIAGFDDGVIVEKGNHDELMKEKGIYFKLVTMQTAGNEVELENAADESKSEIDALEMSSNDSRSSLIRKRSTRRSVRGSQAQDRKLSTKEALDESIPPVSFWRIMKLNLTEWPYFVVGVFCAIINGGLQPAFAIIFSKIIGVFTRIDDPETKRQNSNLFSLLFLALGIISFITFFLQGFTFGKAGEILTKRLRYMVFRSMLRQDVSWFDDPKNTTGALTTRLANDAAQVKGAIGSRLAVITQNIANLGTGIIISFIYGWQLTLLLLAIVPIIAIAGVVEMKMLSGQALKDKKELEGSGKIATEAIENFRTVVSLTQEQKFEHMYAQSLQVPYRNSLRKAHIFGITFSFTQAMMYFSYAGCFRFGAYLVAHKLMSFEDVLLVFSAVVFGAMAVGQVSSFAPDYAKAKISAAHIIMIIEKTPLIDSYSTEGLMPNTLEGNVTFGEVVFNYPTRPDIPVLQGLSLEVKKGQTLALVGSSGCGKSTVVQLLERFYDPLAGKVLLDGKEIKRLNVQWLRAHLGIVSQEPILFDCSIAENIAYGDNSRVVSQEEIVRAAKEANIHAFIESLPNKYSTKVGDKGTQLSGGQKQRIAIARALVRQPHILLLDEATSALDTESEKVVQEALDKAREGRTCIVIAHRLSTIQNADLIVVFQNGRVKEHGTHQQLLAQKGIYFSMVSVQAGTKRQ
Avidin fluor: green autofluorescence of compounds with avidin beads – biophysical, 488/530 nm, flow cytometry, artefact control, profiling panel; compound fluorescence 488/530 nm; hits give high values; fluorescence (KMESF) at 10 µM; 0.38% of 220,000 active; AID 1775, 2009; in the data active = fluorescence above about 47
Active calls of the source: *; x = no result given; + = active, no number.

SMILES	ABCG2 inh	Redox H2O2 prof	GSH bead fluor	ABCB1 block	Avidin fluor
CCCCN1C(=O)N(C)C2NC(=O)NC21 (stereo not given)	0.3	0.6	14	-0.1	10
Cc1ccc(NC(=O)C2CCCN2S(=O)(=O)c2ccc3c(c2)n(C)c(=O)c(=O)n3C)cc1C (stereo not given)	-0.9	0.3	17	0.3	6
CC(=O)c1cccc(NC(=O)CSCc2ccccc2)c1	1.0	3.2	21	-2.6	12
COC(=O)c1ccc(/C=N/OCC(=O)NCc2ccc(F)cc2)cc1	6.5	-0.1	16	0.4	54*
CCc1nnc(NC(=O)CN2CCN(c3nc(-c4ccccc4)cs3)CC2)s1	0.2	-1.2	19	0.0	47*
CC1CN(c2ccccc2)CCN1Cc1nc(Cc2ccccc2)no1 (stereo not given)	4.5	0.1	12	-0.1	12
CCOC(=O)C1=C(N)OC2=C(C(=O)CCC2)C1c1ccccc1OCC (stereo not given)	2.4	0.1	34	1.0	172*
CC(=O)c1ccc(NC(=O)N2C3CCC2CC(O)(c2cccnc2)C3)cc1 (stereo not given)	0.6	-0.4	19	0.7	5
O=C(CSCc1ccccc1)Nc1cccc(C(=O)Nc2ccc(C(=O)O)cc2)c1	-0.1	1.5	19	-0.2	53*
CCN1/C(=C/C=C/c2oc3ccc(-c4ccccc4)cc3[n+]2CC)Oc2ccc(-c3ccccc3)cc21	x	1.7	640*	+	994*
Cc1ccc(S(=O)(=O)NC(=O)NCc2ccccc2)cc1	-1.6	0.3	49	0.2	18
O=C(C1CCCO1)N1CCN(Cc2c(O)ccc3ccccc23)CC1 (stereo not given)	-1.8	-1.5	16	-0.7	61*
OCCC1CN(Cc2ccsc2)CCN1C1CCCC1 (stereo not given)	5.6	5.2	9	1.2	8
CCOC(=O)C1=C(C)NC(SC)=NC1c1ccc(OC)cc1 (stereo not given)	2.9	0.7	111*	0.4	4
O=C(CSC1=NCCS1)N1CCOCC1	7.9	1.9	249*	1.3	8
COc1ccc(-c2csc3nc(C)nc(N4CCN(c5ccc(C(C)=O)cc5)CC4)c23)cc1OC	23.1	-0.6	19	11.9	10
COc1ccc(CCNC(=O)c2cc(-c3cc(C)c(C)cc3O)n[nH]2)cc1OC	15.2	1.1	22	0.7	90*
CCCSc1nnc2c(n1)OC(c1cccn1C)N(C(C)=O)c1ccccc1-2 (stereo not given)	6.8	1.3	25	1.1	10
COc1ccc(S(=O)(=O)N2CCCCCC2)cc1NC(=O)Cc1ccccc1	27.8	-0.1	8	1.4	48*
Cc1sc2ncnc(Nc3ccccc3)c2c1C	3.4	0.2	13	0.2	92*
COc1ccc(OCC(=O)Nc2nnc(C)s2)cc1	1.8	-3.5	15	0.3	7
C=CCC(CC=C)(NC(=O)c1ccccc1C)c1ccccc1	0.4	-3.7	15	0.3	31
Cc1ccc(NC(=O)/C(Cl)=C/c2ccccc2)cc1C	-2.2	-0.5	21	-0.5	14
O=C(COC(=O)/C=C/c1cccs1)Nc1ccc2ccccc2c1	0.7	1.0	12	0.1	68*
CCCCNC(=O)COC(=O)CCC(=O)c1ccc(Cl)cc1	-1.3	0.0	12	0.4	9
SMILES	ABCG2 inh	Redox H2O2 prof	GSH bead fluor	ABCB1 block	Avidin fluor
Nc1nc(-c2ccc3c(c2)CCCC3)cs1	0.6	-0.9	263*	0.2	7
OC(CSc1ccccc1Cl)CN1CCN(c2ccccc2F)CC1 (stereo not given)	3.0	2.1	36	1.7	89*
COc1ccccc1N1C(=O)CC(Sc2ccccc2N)C1=O (stereo not given)	x	x	x	x	4
O=C(NC(=S)Nc1nc2ccccc2s1)c1cccs1	2.9	-0.5	6	0.8	14
COc1ccccc1C(=O)N1CCNC(=O)C1CC(=O)Nc1cccc(C)c1 (stereo not given)	0.2	0.8	10	0.1	143*
COc1ccc(C(=O)Nc2ccc(N3CCOCC3)cc2)cc1OC	25.7	-0.5	35	-0.4	99*
CS(=O)(=O)N1CCN(c2ccc([N+](=O)[O-])c(NCc3ccccc3)c2)CC1	3.4	-4.0	9	0.8	24
O=C(COC(=O)C12CC3CC(CC(C3)C1)C2)Nc1nc2c(F)c(F)c(F)cc2s1	-2.1	0.1	14	-0.2	9
Cn1cccc1/C=C1\SC(=S)N(NC(=O)c2ccccc2O)C1=O	x	x	x	x	9
CCOC(=O)C1CCCN(C(=O)c2ccccc2SCCOC)C1 (stereo not given)	0.4	1.1	30	0.5	102*
CCC(C)c1ccccc1NC(=O)CN1CCN(C/C=C/c2ccccc2)CC1 (stereo not given)	-0.7	0.2	5	3.0	15
O=C(CCCCCN1C(=O)c2ccccc2C1=O)Nc1ccc(S(=O)(=O)N2CCCCC2)cc1	7.1	0.1	26	2.5	9
CC(=O)Nc1nc(CC(C)C)cc(-c2ccco2)c1C#N	0.3	0.2	21	0.1	57*
CCOC(=O)C(C(=O)OCC)C1OC(=O)c2cc3c(cc21)C(=O)OC3C(C(=O)OCC)C(=O)OCC (stereo not given)	3.3	-0.8	14	0.3	200*
CC(=O)N1CCN(Cc2nc3cc(NC(=O)c4cccc(Br)c4)ccc3n2C)CC1	x	x	x	x	6
CC(C)NC(=S)N/N=C/c1cc(Br)ccc1O	19.8	0.7	9	-0.6	11
CN1CCN(C(=O)C2=C[C@H](c3ccccc3)C[C@H](OCc3ccc(CO)cc3)O2)CC1	-1.3	0.1	17	-0.3	9
CCOC(=O)c1c(-c2cccc([N+](=O)[O-])c2)csc1NC(=O)C1CCCCC1	10.0	3.2	166*	1.2	4
O=C(/C=C/c1ccc(N2CCC(c3ccccc3)=N2)cc1)c1ccccc1	81.2*	1.4	172*	75.0*	28
Cc1c(CN(C)C)c2c(n1C)C(=O)c1ccc(Br)cc1-2	2.7	-0.3	20	0.6	3
CCCN(CC1CCCO1)C(=O)CCc1nnc(-c2cc(C)on2)o1 (stereo not given)	0.5	-0.7	18	0.2	11
CCN1C(=O)S/C(=C/c2ccsc2)C1=O	1.2	0.1	26	-0.2	52*
CC1=NN(c2ccc(N)cc2)C(=O)C1	-0.5	0.3	223*	-0.4	0
O=C(CCCOc1ccccc1)NC(=S)Nc1ccccc1	4.0	-0.9	17	0.4	8
CCOC(=O)c1c(NC(=O)C2c3ccccc3Oc3ccccc32)sc(C(C)=O)c1C	56.8	1.5	29	2.3	11
O=C(COC(=O)c1ccc([N+](=O)[O-])s1)Nc1ccccc1	14.5	2.3	9	0.8	15
COCCn1c(SCC(=O)NC(=O)NC(C)C)nc2ccccc21	2.1	1.9	17	0.4	51*
